Results reported in the array DNA melting data of Ke et al. (doi:10.1101/2024.01.08.574731).

Key:
[1] = folding enthalpy; higher = less favourable; fluorescence melt of hairpins on a sequencing array, two-state fit; settings: sodium 0.088 M
How it was run: (§1)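 Folding enthalpy and melting temperature come from bootstrapped two-state fits to Cy3 fluorescence of library hairpins carrying annealed Cy3 and quencher oligos on a sequenced MiSeq flow cell. Imaging was done in 50 mM Na-HEPES pH 8.0, 25 mM NaCl, stepping by 2.5 °C up to 60 °C, and signals were normalised to pre-quench Cy3 and to control constructs. Results of four replicates were combined by inverse variance, and fitted temperatures were raised by 9.35 °C to match UV melts.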

[2] = melting temperature; fluorescence melt of hairpins on a sequencing array, two-state fit, raised by 9.35 °C to match UV melts; settings: sodium 0.088 M
How it was run: as §1

Sequence	folding enthalpy [1] [kcal/mol]	Tm [2] [°C]
GATAGCGAAAGCTTAATC ((((((....)))..)))	-10.8	25.3
CGGGCGGAAACGCTTCCG ((((((....)))..)))	-17.9	41
GATCCACGGTTGGATC ((((((....))))))	-37.7	48.9
CGGGCGGAAACGCCGCCG ((((((....)))..)))	-10.2	47.8
GAAGTGGGAAACCGCTTC ((((.((....)).))))	-31.4	51.6
GATCCTTCCCAGGATC ((((((....))))))	-36.9	52
GTACATGGAAACATGTGC (.(((((....))))).)	-22.7	48.6
GATCAATTCGTTGATC ((((((....))))))	-37.8	48.6
GAATGCGAAAGCAATTTC ((((((....)))..)))	-9.54	30.6
GCAACCGAAAGGTAATGC ((((((....)))..)))	-20.1	38.6
GTAGGCGAAAGCCCTAC ((((((....))).)))	-14.8	47.7
GACCAGGGAAACCTGATC ((.((((....)))).))	-22.3	34.8
GTCGGCCGAAAGGCGAC (((.(((....))))))	-21.9	67.2
GCAGACGAAAGTCGTTGC ((((((....)))..)))	-14.1	50.5
GTATAAGAAATTATAC ((((((....))))))	-14.5	29.6
GATCGTACATACGATC ((((((....))))))	-41.2	54.9
GGTCGTGGAAACGCGATC (.(((.(....).))).)	-26.9	43.8
GTTTTGGCGAAAGCCAAC (((..(((....))))))	-8.06	38.6
GTATAGACGAAAGTCTAC (((..(((....))))))	-10.5	33.5
GGAGACCGAAAGGTTCC (((.(((....))))))	-22.5	48
GGGCCGGGAAACCGGCTC (.(((((....))))).)	-15.4	66.8
GTGACCTCGAAAGAGCAC (((..(((....))))))	-14.8	30.9
GGGACGGGAAACCGTTCC ((.((((....)))).))	-35.2	57.2
GTTATCCGAAAGGAAAAC (((.(((....))).)))	-25.2	40.8

Sequence	folding enthalpy [1] [kcal/mol]	Tm [2] [°C]
GCATTGTCGAAAGACTGC (((..(((....))))))	-22.8	37.2
GGACCCCGAAAGGGATCC (((.(((....))).)))	-26.9	55.3
CGAGCACGGAAACGTTCG (((..(((....))))))	-13.5	36.7
GTATGACCGAAAGGTTAC (((..(((....))))))	-10.3	30.5
GATATCACGAAAGTGATC (((..(((....))))))	-9.68	39.4
GGACTTCGAAAGAAATCC (((.(((....))).)))	-26.6	37.3
GCGACAACTCGC ((((....))))	-21.2	41.7
GAATCTGGAAACAGATCC (.(((((....))))).)	-17.1	33.1
GTCGTGGCGAAAGCCGAC (((..(((....))))))	-17.2	54.6
GATCTTCACCAAGATC ((((((....))))))	-35.5	41.9
GGGGAGGAAACTCCCC ((((((....))))))	-36.9	66.3
GTGTTAGGAAACTGACAC ((((.((....)).))))	-33.8	46.1
GGACTGGGAAACCAGCCC ((.((((....)))).))	-20.5	50.4
GATCAGACTCCTGATC ((((((....))))))	-36.1	47.5
GATCGTATAGACGATC ((((((....))))))	-38.1	53
GTCCCCGGAAACAGGGAC (((((.(....).)))))	-39.9	48.6
GAGGACCGAAAGGTCTC (((.(((....))))))	-10.9	46.5
GATCTTTTGCAAGATC ((((((....))))))	-34.8	42.8
GATCAGGGCACTGATC ((((((....))))))	-37.2	59.8
GATAGACGAAAGTCAATC (((.(((....))).)))	-22.5	41.2
GGATCTGAAAAGATCC ((((((....))))))	-37	58.3
GAAAACCGAAAGGTCTTC (((.(((....))).)))	-18.9	35.8
GATCTCGTGAGAGATC ((((((....))))))	-31	66.9
GAAGTGGGAAACCACTCC (.(((((....))))).)	-14	38.4

Sequence	folding enthalpy [1] [kcal/mol]	Tm [2] [°C]
GATCCCCCTCGGGATC ((((((....))))))	-34	58.2
GACTCGGGAAACCAAGTC ((((.((....)).))))	-25	37.6
GCAGATCGAAAGATTTGC (((.(((....))).)))	-43.6	52.1
AGTCGGAAACGACT (((((....)))))	-20.1	54.3
GCTGGACGAAAGTCGAGC (((.(((....))).)))	-44.2	56.2
GAAGGAGGAAACTCCCTC ((.((((....)))).))	-12.1	28.4
GTGCTCGGAAACAAGCAC (((((.(....).)))))	-31.9	46.2
GCGGCCTCCCGC ((((....))))	-22.3	56.3
GCCACGCGAAAGCCAGGC (((..((....))..)))	-22.7	50.2
GGTATGACGAAAGTCACC (((..(((....))))))	-11.8	33.6
GATCCAGCCTTGGATC ((((((....))))))	-37.2	53.5
CATTTGAAAAAATG (((((....)))))	-11.1	32.1
GCTGAGCGAAAGCTTAGC (((.(((....))).)))	-50.4	57.4
GGTGTACGAAAGTAGACC (((.(((....))).)))	-38.3	52.2
GGAGCCGGAAACGGCTTC (.(((((....))))).)	-15	60.8
GCCATGCGAAAGCCTCGC ((.(.((....)).).))	-6.86	34
GATCCCTGGAGGGATC ((((((....))))))	-34.4	59.4
GATCTGAGACCAGATC ((((((....))))))	-32.9	44.5
GCCACGCGAAAGCGAAGC ((..(((....)))..))	-11.2	43.4
GAAGCAGGAAACTGTTTC (((.(((....))).)))	-26.7	38.8
GATCATTGAATGATC ((((((...))))))	-35.9	44.4
GTGGTCGAAAGACAGCAC ((((((....)))..)))	-16.9	40.6
GATCAACCCATTGATC ((((((....))))))	-31.8	44.8
GATCCGAGTGCGGATC ((((((....))))))	-40.6	59.1

Sequence	folding enthalpy [1] [kcal/mol]	Tm [2] [°C]
GCAAAGCGAAAGCGTCGC ((.(.((....)).).))	-23.7	60.2
GCGAAAGGAAACTTTCGC (((((((....)))))))	-44.2	64.6
GCACCCGAAAGGGCGTGC ((((((....)))..)))	-29.6	51.2
GTAGCGCGAAAGCGGTAC (((.(((....))).)))	-25.3	68.8
GACGCTGGAAACAGTGTC (((.(((....))).)))	-42	53.5
GCTCAGCGAAAGCCGAGC ((((.((....)).))))	-28.1	63.5
GGATTCCGAAAGGACTCC (((.(((....))).)))	-38.8	47
GCACAGCGAAAGCAATGC (((..((....))..)))	-10.9	37.3
GCTCAAGGAAACCTGAGC (((((.(....).)))))	-35.4	46.9
GTATACGAAAGTAGTAC ((((((....))).)))	-11.7	29.6
GATCGAAACTTCGATC ((((((....))))))	-33.9	53.5
GCGGTCCACCGC ((((....))))	-26.2	68.5
GCTTGAGAAATCAAGC ((((((....))))))	-35.3	55.8
GTCCCCGAAAGGGGGGAC ((((((....)))..)))	-11.7	60.5
GTGCGCGAAAGCGTTCAC ((((((....)))..)))	-11.3	39.9
CGCGGAAGAATCCGCG ((((((....))))))	-32.1	69
GGTGGAGAAATCCACC ((((((....))))))	-33.1	59.8
GTGAGCGAAAGCTACCAC ((((((....)))..)))	-10.5	35.9
GATGTCGAAAGACATC ((((((....))))))	-36.3	66.3
GCGTGACCACGC ((((....))))	-21.2	61.3
CGATCCGGAAACGGTCG (((.(((....))))))	-29.1	50.5
